Source: PubChem (several laboratories)
A selection: hits, their analogues and other compounds. The true share with any hit is near 12%.
Lmaj promast = Leishmania major promastigote growth inhibition, primary screen. inhibition, % at 10 µM. hit rate 9% among 200,000. AID 1063, 2008. Leishmania major promastigotes, resazurin fluorescence viability;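 note: promastigotes grown with compound for 44 hours at 28 °C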
Arbovirus anti = antivirals against arbovirus infection, primary screen, cell-based, full library, 10K replicate subset; arbovirus infection cell-based antiviral screen; inhibition, % at 10 µM; hit rate 0.37% among 200,000; in the data active = inhibition above about 30%
CHOP inh = inhibitors of CHOP promoter induction, primary screen, cell-based, unfolded protein response, luciferase reporter; CHO-K1 CHOP-promoter luciferase, tunicamycin-induced, 15-18 h; inhibition, % at 10 µM; hit rate 3.8% among 220,000; AID 2732, 2010;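 active = compounds that reduced the stress-induced luciferase reporter signal by more than about 70% of percent inhibition, limit read from the data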;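 note: 0% = tunicamycin plus vehicle and 100% = wells without tunicamycin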
Rad51 HR inh = human RAD51 strand exchange inhibitors, primary screen, biochemical, fluorescence. DNA repair protein RAD51 homolog 1 (Homo sapiens), Q06609. hit rate 0.085% among 200,000. hRad51 DNA strand exchange, fluorescence dequenching. AID 1385, 2008. inhibition, % at 10 µM;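 active = inhibition above 40% at the single screening dose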;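 note: 0% = DMSO control wells and 100% = blanks with heterologous ssDNA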
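System: human Rad51 nucleoprotein filaments preassembled on unlabelled ssDNA. Reagent: labelled 47-mer dsDNA for strand exchange. Schedule: 30-min compound preincubation and 15-min exchange, both room temperature. Measured by: FRET fluorescence dequenching, excitation 485 nm, emission 520 nm. Read-out: Fluorescence-based percent inhibition, control- and blank-normalised. Benchmarks: plate controls and plate blanks.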
PKD1 kinase inh = inhibitors of human PKD1 kinase, biochemical, fluorescence polarization. Serine/threonine-protein kinase D1 (Homo sapiens), Q15139. hit rate 0.056% among 200,000. AID 797, 2007. inhibition, % (test concentration not listed). PKD1 kinase fluorescence polarization assay
Wee1 degr inh = Wee1 degradation inhibitors, primary screen, cell-based, HeLa, Wee1K328M-luciferase, luminescence | Wee1-like protein kinase (Homo sapiens), P30291 | HeLa Luc-Wee1K328M stability; 100% = proteasome inhibitor MG132 effect | reporter increase, % at 5 µM | hit rate 1.2% among 220,000;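 active = activation above the mean of all tested compounds plus 3 SD, set per screening run, cut at about 8.8% in these data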;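 note: cells exposed to compound for 20 h before luminescence read; 0% = DMSO alone and 100% = MG132 at 30 µM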
Target sequence (P30291 whole entry K328M): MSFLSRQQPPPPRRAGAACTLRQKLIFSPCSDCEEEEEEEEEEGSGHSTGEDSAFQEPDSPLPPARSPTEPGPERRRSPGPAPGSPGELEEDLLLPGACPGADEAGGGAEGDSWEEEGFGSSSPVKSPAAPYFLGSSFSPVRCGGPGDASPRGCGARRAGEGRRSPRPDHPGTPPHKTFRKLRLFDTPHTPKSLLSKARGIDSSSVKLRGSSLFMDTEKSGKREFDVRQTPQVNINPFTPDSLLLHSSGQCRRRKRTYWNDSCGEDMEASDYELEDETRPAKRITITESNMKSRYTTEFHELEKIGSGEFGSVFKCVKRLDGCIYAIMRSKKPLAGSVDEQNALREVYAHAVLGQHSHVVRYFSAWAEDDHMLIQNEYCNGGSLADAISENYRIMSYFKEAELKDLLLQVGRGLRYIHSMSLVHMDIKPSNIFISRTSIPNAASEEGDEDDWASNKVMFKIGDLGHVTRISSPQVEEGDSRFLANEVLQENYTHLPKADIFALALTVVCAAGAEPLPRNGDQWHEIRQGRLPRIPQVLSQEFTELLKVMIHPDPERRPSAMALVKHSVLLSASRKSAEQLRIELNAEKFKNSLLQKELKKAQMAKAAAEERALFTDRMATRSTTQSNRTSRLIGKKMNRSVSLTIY
Wee1 degr conf = Wee1 degradation inhibitors, confirmation, cell-based, HeLa, Wee1K328M-luciferase, luminescence, triplicate. shares compounds with Wee1 degr inh. HeLa Luc-Wee1K328M degradation; vehicle 0%, proteasome-blocked wells 100%. activation, % at 5 µM. hit rate 4% among 1,100; in the data active = activation above about 8.9%
An asterisk follows results filed as active; . = no result given. Cut-off read from the data, not from the text of the source, unless noted: active = inhibition above about 50%; inactive = the rest.

SMILES	Lmaj promast	Arbovirus anti	CHOP inh	Rad51 HR inh	PKD1 kinase inh	Wee1 degr inh	Wee1 degr conf
CCCCNC(=O)NC12CC3CC(CC(C3)C1)C2	5	3	-1	-2	-1	22*	3
C=CCn1c(N)c(C(=O)Nc2ccccc2)c2nc3ccccc3nc21	12	-8	64	-12	7	15*	6
CC(C)(O)CC[C@@H](O)[C@](C)(O)[C@H]1CC[C@@]2(O)C3=CC(=O)[C@@H]4C[C@@H](O)[C@@H](O)C[C@]4(C)C3CC[C@]12C (stereo partly specified)	-15	1	25	6	17	3	.
CCOC(=O)c1ccc(NC(=O)CCc2nc(-c3ccc(C)cc3)no2)cc1	5	14	62	-1	-18	0	.
C=C(C)COc1ccc2oc(C)c(C(=O)OCCOC)c2c1	-4	-2	21	-3	-4	-1	.
CC1(C)CC(=O)C2=C(C1)N=C1SCCC(=O)N1C2c1cccc([N+](=O)[O-])c1 (stereo unspecified)	-2	10	-2	8	-6	12*	0
COc1ccc(OC)c2sc(N3CCN(c4ccccc4)CC3)nc12	-4	.	.	4	-7	22*	1
COc1cc(OC)cc(C(=O)NNC(=S)NC2CC2)c1	1	-3	-1	.	2	1	.
COc1cccc(NC(=O)[C@H](C)NC(=O)C2CCN(S(=O)(=O)c3ccc(C)cc3)CC2)c1	.	.	5	-5	.	-2	.
CN(C)S(=O)(=O)c1cccc(NC(=O)CNCC2CCCCC2)c1	84*	1	8	8	1	12*	1
CCCCCCN1C=CC=C/C1=C\C=C(C#N)C#N	.	.	22	.	.	0	.
CCCCN(C(=O)c1ccc2c(c1)OCO2)c1ccccc1	22	12	5	-10	-5	14*	0
O=C(Cc1ccc([N+](=O)[O-])cc1)Nc1ccc(Cl)cc1	4	2	22	-18	-8	-3	.
O=CN1CCN(C(=O)c2ccc(-c3nc4ccccc4s3)s2)CC1	6	-9	16	-4	2	17*	2
CCC(CC(C)(C)O)C(=O)NNC(=S)Nc1ccccc1 (stereo unspecified)	-5	4	12	-2	-5	3	.
O=C(NCc1cccs1)c1cccc(Nc2nc3ccc(Br)cc3[nH]2)c1	1	-19	61	6	-3	15*	3
Cc1sc2c(c1C)C(O)=C(C(=O)Nc1ccccc1)S(=O)(=O)N2C	.	.	3	.	.	-3	.
CCc1ccc2[nH]c(=O)c(C(c3nnnn3Cc3ccc(OC)cc3)N3CCOCC3)cc2c1 (stereo unspecified)	4	-2	19	-8	10	-3	.
CCCC(=O)N1CCN(c2ccc([N+](=O)[O-])cc2Cl)CC1	43	9	11	-3	-7	3	.
C=CCn1c(CNC(=O)c2ccccc2F)nnc1SCC(=O)NC(C)c1ccccc1 (stereo unspecified)	0	-2	38	.	-8	0	.
CCOc1ccc(CSC2=NCCN2)cc1Cl	22	-17	62	-12	6	-1	.
O=[N+]([O-])c1ccccc1CSc1nc2ccccc2o1	-7	-2	34	.	5	44*	-1
NC(=O)N/N=C/c1cc(Br)ccc1OC(=O)c1ccccc1	40	-3	18	-3	2	4	.
CCCCOc1ccc(CNC(=O)NS(=O)(=O)c2ccc(OCC)cc2)cc1	1	7	-21	-1	-4	13*	3
CCOc1cc(/C=C2\C(=O)ON=C2C)ccc1OCc1ccccc1	38	-40	-30	-24	-1	18*	1
SMILES	Lmaj promast	Arbovirus anti	CHOP inh	Rad51 HR inh	PKD1 kinase inh	Wee1 degr inh	Wee1 degr conf
COc1ccc(NC(=O)CSCC(=O)NCCc2ccccn2)cc1	-5	22	-25	-6	-1	16*	-1
Cn1cc(Br)c(NS(=O)(=O)c2ccc(Cl)s2)n1	.	.	9	12	.	7	.
CCN(CC)C(=O)CC(c1ccc(F)cc1)c1ccc(OC(C)C)cc1 (stereo unspecified)	21	2	6	-2	4	-2	.
CC1CCCCN1C(=O)CSc1nnc(-c2c[nH]c3ccccc23)o1 (stereo unspecified)	4	3	35	1	-16	13*	1
CNc1cncc(C(=O)O)c1	2	1	6	7	3	-5	.
COc1ccc(CCC(=O)N(C)CC(=O)Nc2cc(C)ccc2C)cc1	-1	2	-6	-22	-4	17*	1
COCCCNC(=O)Cn1c(=O)n(Cc2ccc(C(=O)NCCc3ccc(OC)c(OC)c3)cc2)c(=O)c2ccccc21	11	2	28	-2	-1	7	.
COc1ccc(/C=N\Nc2ncc(F)c(N3CCOCC3)n2)cc1OC	.	.	15	16	.	2	.
C[C@@H]1CC[C@]2(O[C@H](CCO)C[C@@H](O)[C@@H]2O)O1	.	.	.	16	.	.	.
CC(C)CCNC(=O)/C=C/c1ccc(Br)cc1	-4	-1	41	21	-14	7	.
CC1(C)c2ccccc2-n2c1cc1oc(=O)cc(O)c1c2=O	.	.	2	-16	.	15*	2
CCOCCCNC(=S)N1C2CCC1CC(NC(=O)NC13CC4CC(CC(C4)C1)C3)C2 (stereo unspecified)	-6	3	10	-1	-9	12*	5
CC1CCCCC1NC(=O)COC(=O)c1c2c(nc3ccccc13)/C(=C/c1ccco1)CC2 (stereo unspecified)	34	-1	-20	-31	-10	11*	-1
COC(=O)CSc1cc(C)nc2ccc(OC)cc12	9	0	3	2	-5	1	.
Cc1ccn2c(c1)nc(=S)n2C(=O)c1ccccc1	15	-1	12	.	-1	14*	2
CC(=O)c1c(COC(=O)c2ccc(C)cc2)nc2ccccc2[n+]1[O-]	.	.	-2	14	.	16*	-1
O=C(Nc1cccc(-c2nc3ccccc3s2)c1)C1=COCCO1	35	-16	22	-3	-3	-4	.
CCOc1cc([N+](=O)[O-])c2nc(N)sc2c1	.	.	7	11	.	-1	.
CCOc1ccccc1NC(=O)Nc1cccc(C(C)=O)c1	5	-1	32	-4	-1	15*	2
Oc1ccc2cc(Br)ccc2c1CN1CCCC1	0	23	-19	-10	-10	-5	.
